One experiment relates to Plasmodium falciparum. Description: Antiplasmodial activity against Plasmodium falciparum 3D7. Type of experiment: functional, organism-based.
The test system of experiment [1] is HCT-116. Description: Cytotoxicity against human HCT116 cells at 50 uM after 48 hrs by MTT assay. It is filed as functional, cell-based. Background: Tetrazolium assays rely on reduction of a dye to a coloured formazan, in cell work by metabolically active cells.
Experiment [2] concerns MCF7. The experiment can be described thus: Cytotoxicity against human MCF7 cells at 50 uM after 48 hrs by MTT assay. It is filed as functional, cell-based.
Experiment [3] deals with HL-60. The experiment can be described thus: Cytotoxicity against human HL60 cells at 50 uM after 48 hrs by MTT assay. It is filed as functional, cell-based.
The test system of experiment [4] is HL-60. Description: Cytotoxicity against human HL60 cells after 48 hrs by MTT assay. It is filed as functional, cell-based. Conditions: HL-60, 48 h. The procedure, abridged: (§1)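 Cells seeded in 96-well plates, HL-60 at 1 × 10^4 cells/well and HCT-116 and MCF-7 at 5 × 10^3 cells/well, then preincubated 24 h at 37 °C in humidified 5% CO2. Compounds were added at graded concentrations and incubated for 48 h at 37 °C. MTT (5 mg/mL) was added for 2 h, and formazan was dissolved in 10% SDS/0.01 N HCl. Absorbance was read at 550 and 700 nm. Triplicate wells were used, and IC50 was taken from percent living cells versus controls.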

The test system of experiment [5] is HCT-116. The experiment can be described thus: Cytotoxicity against human HCT116 cells after 48 hrs by MTT assay. It is filed as functional, cell-based. Conditions: HCT-116, 48 h. In short, it runs like this:
as §1

Experiment [6] deals with MCF7. The experiment can be described thus: Cytotoxicity against human MCF7 cells after 48 hrs by MTT assay. Type of experiment: functional, cell-based. Conditions: MCF7, 48 h. In short, it runs like this: as §1

For 6 molecules, Activity and IC50 results are on record in ChEMBL document CHEMBL1151956, “Sucutiniranes C-F, cassane-type diterpenes from Bowdichia nitida” (J Nat Prod, 2009).

SMILES strings stand for the structures. Calls of active or inactive are those of the source. No cut-off for these calls is given here.

As to `CC(=O)O[C@H]1Cc2c(cc3occc3c2C)[C@@]2(C)CCCC(C)(C)[C@H]12`, the outcome with Plasmodium falciparum, with HCT-116 [1], in the experiment with MCF7 [2] and in the experiment on HL-60 [3] was inactive.

In the case of `Cc1c2c(cc3occc13)[C@@]1(C)CCCC(C)(C)[C@@H]1C=C2`, the outcome with Plasmodium falciparum, with HCT-116 [1], in the experiment with MCF7 [2] and in the experiment with HL-60 [3] was inactive.

As for `CC(=O)O[C@H]1C[C@H]2[C@@H](C)C3=CC(=O)O[C@@H]3C[C@@H]2[C@@]2(C)CCCC(C)(C)[C@H]12` [12-DEOXY-SUCUTINIRANE A], in the experiment on HL-60 [4], inhibition was half-maximal at 32 µM (IC50).

For the molecule `CC(=O)O[C@H]1C[C@H]2[C@@H](C)C3=CC(=O)O[C@]3(O)C[C@@H]2[C@@]2(C)CCCC(C)(C)[C@H]12` [SUCUTINIRANE A], the midpoint of inhibition in the experiment with HL-60 [4], the IC50, lay at 14 µM.

Take `CC(=O)O[C@H]1[C@H](O)[C@H]2[C@@H](C)c3ccoc3C[C@@H]2[C@@]2(C)CCCC(C)(C)[C@H]12` [Sucutinirane E]: the outcome with Plasmodium falciparum was inactive. Moreover, the IC50 – broadly, the concentration needed to halve the response being measured – in the experiment on HCT-116 [5] came to 36 µM; in the experiment on HL-60 [4], 12 µM; in the experiment with MCF7 [6], 35 µM.

Take `CC(=O)O[C@H]1[C@H](O)[C@H]2C(C)(C)CCC[C@]2(C)[C@H]2Cc3occc3[C@H](C)[C@H]12` [Sucutinirane F]: in the experiment on Plasmodium falciparum, the result was inactive. Moreover, the figures for the IC50 in the experiment with HCT-116 [5], in the experiment with HL-60 [4] and in the experiment on MCF7 [6] were 30 µM, 7.5 µM and 18 µM, respectively.
